From ChEMBL document CHEMBL6134765, “Rapid identification of novel indolylarylsulfone derivatives as potent HIV-1 NNRTIs via miniaturized CuAAC click-chemistry-based combinatorial libraries” (RSC Med Chem, 2025)

Key:
[1] = Cytotoxicity against human MT4 cells assessed as reduction in cell viability incubated for 5 days by MTT assay; type: toxicity, cell-based; details: time 5 day
How it was run: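 Mock-infected MT-4 cultures were read by MTT for cell viability. CC50 is the concentration that reduces viability by 50%.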

[2] = Selectivity index, ratio of CC50 for cytotoxicity against human MT4 cells to EC50 for antiviral activity against wild-type HIV-1 IIIB infected in human MT4 cells; type: toxicity, cell-based; details: read-out: Ratio CC50/EC50
How it was run: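 Selectivity index is calculated as CC50 (mock-infected MT-4, MTT) divided by EC50 (HIV-1 IIIB protection of MT-4, MTT).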

[3] = tested on: Human immunodeficiency virus 1; test: Antiviral activity against HIV-1 harboring F227L/V106A double mutant infected in human MT4 cells assessed as inhibition of virus induced cytotoxicity incubated for 5 days by spectrophometry based MTT assay; type: functional, organism-based; details: Human immunodeficiency virus 1, MT4, 120 h
How it was run: (§1)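 MT-4 cells (from Dr. N. Yamamoto, Yamaguchi University) infected with single-mutant (L100I, K103N, Y181C, Y188L, E138K) or double-mutant (F227L/V106A; RES056 = K103N/Y181C) HIV-1 strains. Protection against virus-induced cytotoxicity was read by the MTT method. EC50 is the concentration giving 50% protection of the cell cultures.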

[4] = tested on: Human immunodeficiency virus 1; test: Antiviral activity against HIV-1 harboring RES056 mutant infected in human MT4 cells assessed as inhibition of virus induced cytotoxicity incubated for 5 days by spectrophometry based MTT assay; type: functional, organism-based; details: Human immunodeficiency virus 1, MT4, 120 h; how it was run: as §1
[5] = tested on: Human immunodeficiency virus 1; test: Antiviral activity against HIV-1 harboring Y188L mutant infected in human MT4 cells assessed as inhibition of virus induced cytotoxicity incubated for 5 days by spectrophometry based MTT assay; type: functional, organism-based; details: Human immunodeficiency virus 1, MT4, 120 h; how it was run: as §1
[6] = target: Human immunodeficiency virus type 1 reverse transcriptase (Human immunodeficiency virus 1) (UniProt Q72547); test: Inhibition of recombinant HIV-1 reverse transcriptase at 0.66 mM incubated for 1 hr by ELISA relative to control
How it was run: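 Each library compound was tested directly as the crude click mixture (diluted in DMSO to 2 mM per well) against HIV-1 RT at 0.66 mM, using an ELISA-based RT kit following the kit protocol. Blank controls held DMSO, TBTA, CuSO4·5H2O and sodium ascorbate. Inhibition is expressed as a percentage.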

[7] = tested on: Human immunodeficiency virus 1; test: Antiviral activity against wild-type HIV-1 IIIB infected in human MT4 cells incubated for 5 days by spectrophometry based MTT assay; type: functional, organism-based; details: Human immunodeficiency virus 1, IIIB, MT4, 120 h
How it was run: (§2)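 MTT protection assay in MT-4 cells infected with HIV-1 IIIB or HIV-2 ROD. EC50 is the compound concentration giving 50% protection of the cultures against virus-induced cytotoxicity.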

[8] = tested on: Human immunodeficiency virus 1; test: Antiviral activity against HIV-1 harboring Y181C mutant infected in human MT4 cells assessed as inhibition of virus induced cytotoxicity incubated for 5 days by spectrophometry based MTT assay; type: functional, organism-based; details: Human immunodeficiency virus 1, MT4, 120 h; how it was run: as §1
[9] = tested on: Human immunodeficiency virus 1; test: Antiviral activity against HIV-1 harboring E138K mutant infected in human MT4 cells assessed as inhibition of virus induced cytotoxicity incubated for 5 days by spectrophometry based MTT assay; type: functional, organism-based; details: Human immunodeficiency virus 1, MT4, 120 h; how it was run: as §1
[10] = tested on: Human immunodeficiency virus 1; test: Antiviral activity against HIV-1 harboring L100I mutant infected in human MT4 cells assessed as inhibition of virus induced cytotoxicity incubated for 5 days by spectrophometry based MTT assay; type: functional, organism-based; details: Human immunodeficiency virus 1, MT4, 120 h; how it was run: as §1
[11] = tested on: Human immunodeficiency virus 2; test: Antiviral activity against HIV-2 ROD infected in human MT4 cells incubated for 5 days by spectrophotometry based MTT assay; type: functional, organism-based; details: Human immunodeficiency virus 2, ROD, MT4, 120 h; how it was run: as §2
[12] = tested on: Human immunodeficiency virus 1; test: Antiviral activity against HIV-1 harboring K103N mutant infected in human MT4 cells assessed as inhibition of virus induced cytotoxicity incubated for 5 days by spectrophometry based MTT assay; type: functional, organism-based; details: Human immunodeficiency virus 1, MT4, 120 h; how it was run: as §1

Structure (SMILES)	inhibition [6] [%]	CC50 at 120 h [1] [µM]	selectivity ratio [2]	EC50 [3] [µM]	EC50 [4] [µM]	EC50 [5] [µM]	further results
Cc1ccnc2c1NC(=O)c1cccnc1N2C1CC1 [NEVIRAPINE]		> 15	> 92	≥ 5.41	> 15	≥ 7.7	
Cc1cc(C)cc(S(=O)(=O)c2c(C(=O)NCc3cn(Cc4ccccc4Cl)nn3)[nH]c3ccc(Cl)cc23)c1	< 85						
Cc1cc(C#N)cc(C)c1Oc1nc(Nc2ccc(C#N)cc2)nc(N)c1Br [ETRAVIRINE]		> 6.33	> 1640	0.018	0.038		
Cc1cc(C)cc(S(=O)(=O)c2c(C(=O)NCc3cn(CCN4C(=O)c5ccccc5C4=O)nn3)[nH]c3ccc(Cl)cc23)c1	< 85						
Cc1cc(C)cc(S(=O)(=O)c2c(C(=O)NCc3cn(Cc4ccc([N+](=O)[O-])cc4)nn3)[nH]c3ccc(Cl)cc23)c1	< 85						
Cc1cc(C)cc(S(=O)(=O)c2c(C(=O)NCc3cn(Cc4cccc5ccccc45)nn3)[nH]c3ccc(Cl)cc23)c1	> 85	> 214	> 3510	1.99	113	25	EC50 [7]: 0.061 µM; EC50 [8]: 0.62 µM; EC50 [9]: 0.24 µM; EC50 [10]: 0.3 µM; EC50 [11]: > 214 µM; EC50 [12]: 0.7 µM
Cc1cc(C)cc(S(=O)(=O)c2c(C(=O)NCc3cn(CC(=O)Nc4ccc(C(F)(F)F)cc4)nn3)[nH]c3ccc(Cl)cc23)c1	> 85	17	148	> 17	> 17	0.4	EC50 [7]: 0.11 µM; EC50 [8]: > 7.41 µM; EC50 [9]: 2.22 µM; EC50 [10]: 0.59 µM; EC50 [11]: > 17 µM; EC50 [12]: 1.72 µM
Nc1ccn([C@@H]2CS[C@H](CO)O2)c(=O)n1 [LAMIVUDINE]		> 87.2	> 17			3.56	
Cc1cc(C)cc(S(=O)(=O)c2c(C(=O)NCc3cn(Cc4ccccc4C)nn3)[nH]c3ccc(Cl)cc23)c1	< 85						
Cc1cc(C)cc(S(=O)(=O)c2c(C(=O)NCc3cn(Cc4ccc(C#N)cc4)nn3)[nH]c3ccc(Cl)cc23)c1	< 85						
Cc1cc(C)cc(S(=O)(=O)c2c(C(=O)NCc3cn(CCc4ccsc4)nn3)[nH]c3ccc(Cl)cc23)c1	< 85						
Cc1cc(C)cc(S(=O)(=O)c2c(C(=O)NCc3cn(CC(=O)Nc4ccc(F)cc4)nn3)[nH]c3ccc(Cl)cc23)c1	> 85	16.2	188	5.09	> 16.2	14.1	EC50 [7]: 0.087 µM; EC50 [8]: 1.07 µM; EC50 [9]: 0.56 µM; EC50 [10]: 0.53 µM; EC50 [11]: > 16.2 µM; EC50 [12]: 2.78 µM
Cc1cc(C)cc(S(=O)(=O)c2c(C(=O)NCc3cn(CCc4ccccc4)nn3)[nH]c3ccc(Cl)cc23)c1	> 85	162	1080	4.33	> 4.69	> 162	EC50 [7]: 0.15 µM; EC50 [8]: 2.51 µM; EC50 [9]: 0.87 µM; EC50 [10]: 1 µM; EC50 [11]: > 4.69 µM; EC50 [12]: 0.54 µM

Now from value to compound, other results behind:

inhibition [6] [%]	Structure (SMILES)	CC50 at 120 h [1] [µM]	selectivity ratio [2]	EC50 [3] [µM]	EC50 [4] [µM]	EC50 [5] [µM]	further results
< 85	Cc1cc(C)cc(S(=O)(=O)c2c(C(=O)NCc3cn(-c4ccc(C(=O)O)cc4Cl)nn3)[nH]c3ccc(Cl)cc23)c1						
< 85	Cc1cc(C)cc(S(=O)(=O)c2c(C(=O)NCc3cn(CC(=O)N4CCCC4)nn3)[nH]c3ccc(Cl)cc23)c1						
< 85	Cc1cc(C)cc(S(=O)(=O)c2c(C(=O)NCc3cn(CC(=O)Nc4ccc(S(C)(=O)=O)cc4)nn3)[nH]c3ccc(Cl)cc23)c1						
< 85	Cc1ccc(Cn2cc(CNC(=O)c3[nH]c4ccc(Cl)cc4c3S(=O)(=O)c3cc(C)cc(C)c3)nn2)cc1						
< 85	COc1ccccc1Cn1cc(CNC(=O)c2[nH]c3ccc(Cl)cc3c2S(=O)(=O)c2cc(C)cc(C)c2)nn1						
< 85	Cc1cc(C)cc(S(=O)(=O)c2c(C(=O)NCc3cn(Cc4ccccc4C#N)nn3)[nH]c3ccc(Cl)cc23)c1						
